In ChEMBL document CHEMBL4689842, “EUbOPEN Chemogenomics Library wave 1” (2021):

Tested on: U2OS
Experiment: Multiplex assay against U2OS
Format: toxicity, cell-based
Conditions: human
Procedure, shortened: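 Live cells were stained at seeding with Hoechst33342, BioTracker Green Microtubule Cytoskeleton Dye, MitoTracker Red and Annexin V Alexa Fluor 680, then imaged on a CQ1 microscope at 37°C and 5% CO2 after compound addition. CellPathfinder machine-learning gating split cells into Hoechst high-intensity objects or normal cells. Normal cells were split into healthy, pyknosed or fragmented nuclei, and pyknosed cells into mitotic or apoptotic. Tubulin, mitochondrial-mass and membrane-permeability phenotypes are per cents of healthy-nucleus cells.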

[1] = 12 h, 1 µM, compound concentration 1 uM, replicate 1
[2] = 12 h, 1 µM, compound concentration 1 uM, replicate 2
[3] = 12 h, 10 µM, compound concentration 10 uM, replicate 1
[4] = 12 h, 10 µM, compound concentration 10 uM, replicate 2
[5] = 24 h, 1 µM, compound concentration 1 uM, replicate 1
[6] = 24 h, 1 µM, compound concentration 1 uM, replicate 2
[7] = 24 h, 10 µM, compound concentration 10 uM, replicate 1
[8] = 24 h, 10 µM, compound concentration 10 uM, replicate 2
[9] = 48 h, 1 µM, compound concentration 1 uM, replicate 1
[10] = 48 h, 1 µM, compound concentration 1 uM, replicate 2
[11] = 48 h, 10 µM, compound concentration 10 uM, replicate 1
[12] = 48 h, 10 µM, compound concentration 10 uM, replicate 2

CN1CCCC(n2nc(Cc3ccc(Cl)cc3)c3ccccc3c2=O)CC1.Cl (stereo not given) [AZELASTINE HYDROCHLORIDE]
Population Apoptotic (%) [1]: 42%
Population Fragmented Nuclei (%) [1]: 12%
Population Healthy Nuclei (%) [1]: 71%
Population Hoechst High Intensity Objects (%) [1]: 8%
Population Membrane Permeable-Phenotype (%) [1]: 11%
Population Mitochondria Different-Phenotype (%) [1]: 64%
Population Mitotic Cells (%) [1]: 57%
Population Normal (%) [1]: 91%
Population Pyknosed Nuclei (%) [1]: 16%
Population Tubulin-Different-Phenotype (%) [1]: 70%
Total Cell Count [1]: 95
Population Apoptotic (%) [2]: 25%
Population Fragmented Nuclei (%) [2]: 6%
Population Healthy Nuclei (%) [2]: 84%
Population Hoechst High Intensity Objects (%) [2]: 11%
Population Membrane Permeable-Phenotype (%) [2]: 7%
Population Mitochondria Different-Phenotype (%) [2]: 57%
Population Mitotic Cells (%) [2]: 75%
Population Normal (%) [2]: 88%
Population Pyknosed Nuclei (%) [2]: 8%
Population Tubulin-Different-Phenotype (%) [2]: 68%
Total Cell Count [2]: 51
Population Apoptotic (%) [3]: 63%
Population Fragmented Nuclei (%) [3]: 18%
Population Healthy Nuclei (%) [3]: 52%
Population Hoechst High Intensity Objects (%) [3]: 12%
Population Membrane Permeable-Phenotype (%) [3]: 77%
Population Mitochondria Different-Phenotype (%) [3]: 97%
Population Mitotic Cells (%) [3]: 36%
Population Normal (%) [3]: 87%
Population Pyknosed Nuclei (%) [3]: 28%
Population Tubulin-Different-Phenotype (%) [3]: 97%
Total Cell Count [3]: 87
Population Apoptotic (%) [4]: 57%
Population Fragmented Nuclei (%) [4]: 14%
Population Healthy Nuclei (%) [4]: 70%
Population Hoechst High Intensity Objects (%) [4]: 4%
Population Membrane Permeable-Phenotype (%) [4]: 84%
Population Mitochondria Different-Phenotype (%) [4]: 98%
Population Mitotic Cells (%) [4]: 42%
Population Normal (%) [4]: 95%
Population Pyknosed Nuclei (%) [4]: 15%
Population Tubulin-Different-Phenotype (%) [4]: 100%
Total Cell Count [4]: 96
Population Apoptotic (%) [5]: 33%
Population Fragmented Nuclei (%) [5]: 16%
Population Healthy Nuclei (%) [5]: 65%
Population Hoechst High Intensity Objects (%) [5]: 5%
Population Membrane Permeable-Phenotype (%) [5]: 5%
Population Mitochondria Different-Phenotype (%) [5]: 70%
Population Mitotic Cells (%) [5]: 66%
Population Normal (%) [5]: 94%
Population Pyknosed Nuclei (%) [5]: 17%
Population Tubulin-Different-Phenotype (%) [5]: 68%
Total Cell Count [5]: 108
Population Apoptotic (%) [6]: 50%
Population Fragmented Nuclei (%) [6]: 7%
Population Healthy Nuclei (%) [6]: 76%
Population Hoechst High Intensity Objects (%) [6]: 8%
Population Membrane Permeable-Phenotype (%) [6]: 10%
Population Mitochondria Different-Phenotype (%) [6]: 57%
Population Mitotic Cells (%) [6]: 50%
Population Normal (%) [6]: 91%
Population Pyknosed Nuclei (%) [6]: 15%
Population Tubulin-Different-Phenotype (%) [6]: 50%
Total Cell Count [6]: 57
Population Apoptotic (%) [7]: 90%
Population Fragmented Nuclei (%) [7]: 29%
Population Healthy Nuclei (%) [7]: 46%
Population Hoechst High Intensity Objects (%) [7]: 10%
Population Membrane Permeable-Phenotype (%) [7]: 95%
Population Mitochondria Different-Phenotype (%) [7]: 97%
Population Mitotic Cells (%) [7]: 9%
Population Normal (%) [7]: 89%
Population Pyknosed Nuclei (%) [7]: 24%
Population Tubulin-Different-Phenotype (%) [7]: 100%
Total Cell Count [7]: 99
Population Apoptotic (%) [8]: 95%
Population Fragmented Nuclei (%) [8]: 16%
Population Healthy Nuclei (%) [8]: 58%
Population Hoechst High Intensity Objects (%) [8]: 4%
Population Membrane Permeable-Phenotype (%) [8]: 98%
Population Mitochondria Different-Phenotype (%) [8]: 100%
Population Mitotic Cells (%) [8]: 4%
Population Normal (%) [8]: 95%
Population Pyknosed Nuclei (%) [8]: 25%
Total Cell Count [8]: 96
Population Apoptotic (%) [9]: 54%
Population Fragmented Nuclei (%) [9]: 15%
Population Healthy Nuclei (%) [9]: 67%
Population Hoechst High Intensity Objects (%) [9]: 6%
Population Membrane Permeable-Phenotype (%) [9]: 5%
Population Mitochondria Different-Phenotype (%) [9]: 37%
Population Mitotic Cells (%) [9]: 45%
Population Normal (%) [9]: 93%
Population Pyknosed Nuclei (%) [9]: 16%
Population Tubulin-Different-Phenotype (%) [9]: 53%
Total Cell Count [9]: 143
Population Apoptotic (%) [10]: 50%
Population Fragmented Nuclei (%) [10]: 11%
Population Healthy Nuclei (%) [10]: 74%
Population Hoechst High Intensity Objects (%) [10]: 7%
Population Membrane Permeable-Phenotype (%) [10]: 16%
Population Mitochondria Different-Phenotype (%) [10]: 41%
Population Mitotic Cells (%) [10]: 50%
Population Normal (%) [10]: 92%
Population Pyknosed Nuclei (%) [10]: 14%
Population Tubulin-Different-Phenotype (%) [10]: 47%
Total Cell Count [10]: 77
Population Apoptotic (%) [11]: 87%
Population Fragmented Nuclei (%) [11]: 23%
Population Healthy Nuclei (%) [11]: 39%
Population Hoechst High Intensity Objects (%) [11]: 11%
Population Membrane Permeable-Phenotype (%) [11]: 93%
Population Mitochondria Different-Phenotype (%) [11]: 100%
Population Mitotic Cells (%) [11]: 12%
Population Normal (%) [11]: 88%
Population Pyknosed Nuclei (%) [11]: 36%
Total Cell Count [11]: 95
Population Apoptotic (%) [12]: 93%
Population Fragmented Nuclei (%) [12]: 22%
Population Healthy Nuclei (%) [12]: 48%
Population Hoechst High Intensity Objects (%) [12]: 5%
Population Membrane Permeable-Phenotype (%) [12]: 98%
Population Mitochondria Different-Phenotype (%) [12]: 98%
Population Mitotic Cells (%) [12]: 6%
Population Normal (%) [12]: 94%
Population Pyknosed Nuclei (%) [12]: 29%
Population Tubulin-Different-Phenotype (%) [12]: 100%
Total Cell Count [12]: 119
